The nature of series [1]: Plasma protein binding in rat at 2 uM incubated for 4 to 24 hrs by equilibrium dialysis method. The series is classed as ADME, cell-free. The conditions noted are these: time 4-24 hrs, read-out: PPB (converted). A digest of the protocol:
(§1)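 Rapid equilibrium dialysis in mouse, rat, dog, monkey or human plasma for 4 or 24 h at 2 μM.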

The nature of series [2]: Plasma protein binding in Cynomolgous monkey at 2 uM incubated for 4 to 24 hrs by equilibrium dialysis method. The format is ADME, cell-free, Macaca fascicularis. The settings on record: cynomolgus monkey, time 4-24 hrs, read-out: PPB (converted). A digest of the protocol:
as §1
(In general: In equilibrium dialysis free small molecules cross a membrane that holds back macromolecules.)

Series [3] in a line: Prodrug conversion in Beagle dog assessed as formation of N-(3-cyano-4-fluorophenyl)-4-(2-((3-ethynyloxetan-3-yl)amino)-2-oxoacetyl)-1,3,5-trimethyl-1H-pyrrole-2-carboxamide metabolite at 6.3 mg/kg, po measured for 24 hrs. The series is classed as ADME, organism-based, Canis lupus familiaris. The conditions noted are these: in vivo. A digest of the protocol: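 Single oral prodrug dose at molar equivalent of 30 mg/kg (rats) or […] of parent in 95% PEG 400/5% copovidone; whole blood collected into 4 volumes 75% MeOH/25% acetonitrile, centrifuged, parent quantified by LC-MS/MS; noncompartmental PK analysis.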

Series [4] has as its target Solute carrier family 22 member 6 (Homo sapiens, UniProt Q4U2R8). The series can be described thus: Inhibition of OAT1 (unknown origin) transfected in HEK293 cells. The format is cell-based. The essentials: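 HEK-293 cells transfected with the uptake transporter; uptake of known probe substrates measured with test compound at eight concentrations (0.0229–50.0 μM or 0.0457–100 μM); inhibition at each concentration used to calculate IC50.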

The subject of series [5] is Hepatitis B virus. As to the kind of experiment: Antiviral activity against HBV genotype D infected in human HepG2.117 cells assessed as decrease in HBV DNA production in presence of 40 percent human serum by qPCR analysis. The series is classed as functional, organism-based. The essentials: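 HepG2.117 cells (integrated genotype D HBV genome, Tet-off promoter; kept in 1 μg/mL doxycycline) were seeded at 20,000 cells/well and given serial compound dilutions (2% DMSO) for 3 days at 37 °C. Lysates were taken in 0.33% NP40. Intracellular HBV DNA was quantified by qPCR and EC50/EC90 derived. For serum shift, 40% human serum was present during incubation. Mean ± SEM, n=3 (serum) or 13.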
A general note: Quantitative PCR measures a nucleic acid by following its amplification.

In series [6] the test system is Hepatitis B virus. The series can be described thus: Antiviral activity against HBV infected in human primary hepatocyte cells assessed as decrease in HBV RNA production pre-infected cells with virus followed by compound treatment for 3 days and subsequent replacement of medium with compound measured after 4 days by qPCR analysis. The format is functional, organism-based.

A short description of series [7]: Plasma protein binding in dog at 1 uM incubated for 4 to 24 hrs by equilibrium dialysis method. The series is classed as ADME, cell-free, Canis lupus familiaris. The settings on record: time 4-24 hrs, read-out: PPB (converted). A digest of the protocol:
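Rapid equilibrium dialysis in mouse, rat, dog, monkey or human plasma for 4 or 24 h; test concentrations 1, […].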

Series [8] can be described thus: Clearance in C57BL/6J mouse at 1 mg/kg, iv by LC-MS/MS analysis. The settings on record: in vivo. The series is classed as ADME, organism-based. A digest of the protocol: (§2)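 Single dose to fasted male C57BL6 mice, Sprague-Dawley rats, beagle dogs and cynomolgus monkeys, either IV at 1 mg/kg or PO as a solution at 5 mg/kg, in 80% PEG 400 in water. Plasma concentrations were measured by LC-MS/MS. PK parameters come from noncompartmental analysis using nominal doses and nominal sampling times.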

A short description of series [9]: Half life in C57BL/6J mouse at 1 mg/kg, iv by LC-MS/MS analysis. The format is ADME, organism-based. The conditions noted are these: in vivo. A digest of the protocol: as §2
A short description of series [10]: AUC (infinity) in C57BL/6J mouse at 1 mg/kg, iv by LC-MS/MS analysis. The format is ADME, organism-based. The settings on record: in vivo. The essentials:
as §2

Series [11] in a line: AUC (infinity) in C57BL/6J mouse at 5 mg/kg, po by LC-MS/MS analysis. The series is classed as ADME, organism-based. The settings on record: in vivo. The essentials:
as §2

Series [12] can be described thus: Half life in C57BL/6J mouse at 5 mg/kg, po by LC-MS/MS analysis. The format is ADME, organism-based. The settings on record: in vivo. A digest of the protocol: as §2
A short description of series [13]: Cmax in Sprague-Dawley rat at 5 mg/kg, po by LC-MS/MS analysis. The series is classed as ADME, organism-based. The conditions noted are these: in vivo. The essentials: as §2
Series [14] in a line: AUC (infinity) in Sprague-Dawley rat at 5 mg/kg, po by LC-MS/MS analysis. The format is ADME, organism-based. The conditions noted are these: in vivo. The essentials:
as §2

The nature of series [15]: Half life in Sprague-Dawley rat at 5 mg/kg, po by LC-MS/MS analysis. The series is classed as ADME, organism-based. The conditions noted are these: in vivo. A digest of the protocol:
as §2

Series [16] can be described thus: Clearance in Beagle dog at 1 mg/kg, iv by LC-MS/MS analysis. The format is ADME, organism-based, Canis lupus familiaris. The settings on record: in vivo. The essentials: as §2
The nature of series [17]: AUC (infinity) in Beagle dog at 5 mg/kg, po by LC-MS/MS analysis. The series is classed as ADME, organism-based, Canis lupus familiaris. The settings on record: in vivo. The essentials:
as §2

A short description of series [18]: Oral bioavailability in Beagle dog at 5 mg/kg by LC-MS/MS analysis. The series is classed as ADME, organism-based, Canis lupus familiaris. The settings on record: in vivo. The essentials: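 Fasted male C57BL6 mice, Sprague–Dawley rats, beagle dogs, cynomolgus monkeys; single IV dose 1 mg/kg or PO solution 5 mg/kg in 80% PEG 400 in water; plasma concentrations measured, noncompartmental analysis with nominal doses and times; F from PO vs IV AUC.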

Series [19] is described as follows: Clearance in Cynomolgous monkey at 1 mg/kg, iv by LC-MS/MS analysis. The format is ADME, organism-based, Macaca fascicularis. The conditions noted are these: cynomolgus monkey, in vivo. The essentials:
as §2

The nature of series [20]: Volume of distribution at steady state in Cynomolgous monkey at 1 mg/kg, iv by LC-MS/MS analysis. The format is ADME, organism-based, Macaca fascicularis. The settings on record: cynomolgus monkey, in vivo, read-out: Vdss. A digest of the protocol: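 Fasted males (C57BL6 mice, Sprague−Dawley rats, beagle dogs, cynomolgus monkeys) given a single IV dose of 1 mg/kg in 80% PEG 400 in water. Plasma concentrations measured by LC-MS/MS. Vss derived by noncompartmental analysis using nominal dose and nominal sampling times.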

Series [21] can be described thus: Tmax in Cynomolgous monkey at 5 mg/kg, po by LC-MS/MS analysis. The series is classed as ADME, organism-based, Macaca fascicularis. The conditions noted are these: cynomolgus monkey, in vivo. A digest of the protocol: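 Fasted males (C57BL6 mice, Sprague−Dawley rats, beagle dogs, cynomolgus monkeys) given a single oral solution dose of 5 mg/kg in 80% PEG 400 in water. Plasma sampled over time, analysed by LC-MS/MS. Noncompartmental analysis used nominal doses and nominal sampling times.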

Series [22] relates to Hepatitis B virus. The series can be described thus: Antiviral activity against AAV-Hepatitis B virus infected in C57BL/6 mouse assessed as reduction in baseline HBV DNA production at 15 mg/kg, po bid measured after 56 days. The conditions noted are these: time 56 day. The format is functional.
A short description of series [23]: Toxicity in C57BL/6 mouse infected with AAV-Hepatitis B virus assessed as change in ALT level at 15 to 50 mg/kg, po qd for 56 days followed by induction of compound washout period for 14 days. The format is organism-based. The conditions noted are these: in vivo, 1680 h, dose 15-50 mg/kg, time 70 day.
Series [24] relates to Mus musculus. As to the kind of experiment: Effect on HBsAg level in C57BL/6 mouse infected with AAV-Hepatitis B virus at 15 mg/kg, po bid for 56 days followed by induction of compound washout period for 14 days. The conditions noted are these: time 70.0 day. The format is functional, organism-based.
The subject of series [25] is Mus musculus. As to the kind of experiment: Effect on HBeAg level in C57BL/6 mouse infected with AAV-Hepatitis B virus at 15 mg/kg, po bid for 56 days followed by induction of compound washout period for 14 days. The format is functional, organism-based. The settings on record: time 70.0 day.
Series [26] addresses Cytochrome P450 3A4 (Homo sapiens, UniProt P08684). The series can be described thus: Induction of CYP3A4 (unknown origin) in human hepatocytes upto 30 uM. The format is ADME, cell-based, Hepatocyte.
A short description of series [27]: Effect on mitochondrial biogenesis in human HepG2 cells upto 10 uM. The settings on record: hepg2, 10 µM. The format is toxicity, cell-based.
Series [28] in a line: Effect on differentiation of human HPC cells upto 10 uM. The format is toxicity, cell-based.

The source made the active and inactive calls.

Sequence of Solute carrier family 22 member 6 (Q4U2R8 whole entry): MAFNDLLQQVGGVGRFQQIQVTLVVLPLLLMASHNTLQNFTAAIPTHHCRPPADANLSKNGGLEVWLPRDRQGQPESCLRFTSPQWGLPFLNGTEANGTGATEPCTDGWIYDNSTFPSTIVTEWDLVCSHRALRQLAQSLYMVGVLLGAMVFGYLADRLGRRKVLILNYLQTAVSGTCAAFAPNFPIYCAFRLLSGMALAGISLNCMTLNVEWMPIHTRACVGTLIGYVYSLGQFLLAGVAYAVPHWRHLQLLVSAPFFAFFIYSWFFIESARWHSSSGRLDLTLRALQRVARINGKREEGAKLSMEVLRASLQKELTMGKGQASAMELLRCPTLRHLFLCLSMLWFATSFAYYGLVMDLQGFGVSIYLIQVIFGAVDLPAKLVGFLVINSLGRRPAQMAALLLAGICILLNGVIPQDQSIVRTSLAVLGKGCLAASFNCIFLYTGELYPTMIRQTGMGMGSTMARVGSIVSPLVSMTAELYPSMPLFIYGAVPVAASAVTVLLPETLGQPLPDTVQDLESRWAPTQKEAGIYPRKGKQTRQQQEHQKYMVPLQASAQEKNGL
Sequence of Cytochrome P450 3A4 (P08684 whole entry): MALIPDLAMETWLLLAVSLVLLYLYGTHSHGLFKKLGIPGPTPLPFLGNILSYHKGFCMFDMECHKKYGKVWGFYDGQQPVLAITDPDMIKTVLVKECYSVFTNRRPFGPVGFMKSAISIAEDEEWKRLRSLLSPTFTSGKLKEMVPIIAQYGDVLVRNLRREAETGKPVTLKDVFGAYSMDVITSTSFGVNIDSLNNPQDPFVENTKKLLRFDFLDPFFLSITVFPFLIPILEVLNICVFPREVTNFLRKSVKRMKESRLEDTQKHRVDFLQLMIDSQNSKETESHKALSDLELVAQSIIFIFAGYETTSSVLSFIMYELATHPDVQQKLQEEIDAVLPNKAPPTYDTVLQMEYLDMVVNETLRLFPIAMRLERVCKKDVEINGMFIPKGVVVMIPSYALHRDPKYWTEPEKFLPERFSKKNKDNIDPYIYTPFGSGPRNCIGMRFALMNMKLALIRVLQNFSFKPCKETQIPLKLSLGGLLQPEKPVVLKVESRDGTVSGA

`C#CC1(N(COP(=O)([O-])[O-])C(=O)C(=O)c2c(C)c(C(=O)Nc3ccc(F)c(C#N)c3)n(C)c2C)COC1.[Na+].[Na+]`: the fraction unbound at 2 µM is 0.025 in series [1] and 0.126 in [2]. Moreover, the Drug metabolism entry in series [3] is reported as “metabolite_detected”. Further, the IC50 (as a rule, the point on the concentration scale where inhibition reaches its midpoint) in series [4] stood at 10.8 µM.

For `C#CC1(NC(=O)C(=O)c2c(C)c(C(=O)Nc3ccc(F)c(C#N)c3)n(C)c2C)COC1`, the values for the EC50 in [5] and in series [6] were 0.00748 µM and 0.0547 µM, respectively. Also, the fraction unbound at 1 µM in series [7] was 0.286. The clearance (in general, the rate of elimination divided by the concentration) in [8] was determined as 12 mL/min/kg; in [16], 1.97 mL/min/kg; in series [19] it was 7.89 mL/min/kg. Moreover, the half-life – broadly, the time needed for the level to fall by half in the phase considered – in [9] is 1.37 h; in series [12], 1.55 h; in [15], 2.17 h. The AUC(0-inf) – broadly, total exposure, with the tail of the curve extrapolated – in series [10] stood at 1390 ng·h/mL; in series [11] it was 7990 ng·h/mL; in series [14], 8720 ng·h/mL; in series [17] it was 24500 ng·h/mL. The highest level in series [13] (Cmax) was 1830 ng/mL. The bioavailability (as a rule, the share of a dose that reaches the circulation, judged against a reference dose that is usually intravenous) in series [18] amounted to 57.5%. In addition, the Vd in [20] was found to be 0.89 L/kg. Further, the Tmax (as a rule, the time from dosing to the highest level) in [21] came out at 1.17 h. The Activity is given as -1.47 log10IU/ml in series [22]; “Non-toxic” in series [23]; “Not_active” in [26]; “Non-toxic” in [27]; “Non-toxic” in [28]. For the same molecule, the result in series [24] and in [25] was inactive.

The record behind these values is ChEMBL document CHEMBL6092224, “The Discovery and Preclinical Profile of ALG-000184, a Prodrug of the Potent Hepatitis B Virus Capsid Assembly Modulator ALG-001075” (J Med Chem, 2024).
